Assay outcomes deposited in PubChem by several laboratories.
FXN GAA850 act: frataxin GAA850 promoter activation. HEK293 lucGAA850 FXN promoter luciferase reporter, 24 h; percent of 10 µM SAHA response. activation, % at 6 µM. actives 0.56% (n = 360,000). AID 540364;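 active = activation above the average of all compounds screened plus 3 SD, cutoff fixed separately per campaign, cut at about 7.5% in these data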;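 note: 0% = DMSO wells and 100% = 10 µM SAHA wells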
SR-BI DiI inh: blocks mouse SR-BI lipid uptake from DiI-HDL; inhibition, % at 12.5 µM; Q61009; actives 0.96% (n = 320,000); ldlA[mSR-BI] CHO cells, DiI-HDL uptake fluorescence, 3 h;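 active = mean replicate inhibition of at least 70% and a set share of replicates each scoring 70 or more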;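 note: 0% = median of neutral control wells and 100% = median of positive control wells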
AHR activator: activators of human aryl hydrocarbon receptor; P35869; AHR-responsive luciferase reporter cells, luminescence; activation, % at 5 µM; actives 2.5% (n = 320,000); AID 2796; in the data active = activation above about 47%;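 note: 0% = vehicle wells and 100% = reference agonist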
SR-BI uptake up: enhances SR-BI lipid uptake from DiI-HDL. activation, % at 12.5 µM. actives 0.096% (n = 320,000). CHO ldlA[mSR-BI] cells, DiI-HDL uptake fluorescence, 3 h; 100 = double the neutral-control signal;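 active = mean replicate activation of at least 60% and every replicate at or above 60%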;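 note: 0% = median plate neutral-control signal and 100% = twice that signal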
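System: LDL receptor-deficient CHO ldlA cells overexpressing murine SR-BI | Timing: 3 h uptake period with compound, 37 °C | Medium: HEPES-buffered (25 mM, pH 7.4) F12 plus 0.5% BSA | Dosing: Single-point compound dose | Signal: Bottom-read fluorescence, 550/595 nm | Read-out: Retained DiI signal reflecting DiI-HDL uptake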
HIF activator: HIF pathway transcriptional activation; AID 1910; U2OS HRE-luciferase reporter, luminescence; normalized: DMSO 0%, desferrioxamine 100%; actives 0.32% (n = 300,000); activation, % at 7.5 µM (by protocol);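 active = mean activation of at least 10% of the iron chelator positive control signal, with at least half of replicates also reaching 10%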
ABCB6 inh 2: human ABCB6 transporter inhibition. Q9NP58. K562-ABCB6 porphyrin accumulation, flow cytometry, 1 h; hits give low values. fluorescence ratio to DMSO, % at 10 µM. actives 0.19% (n = 360,000). AID 602162;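 active = fluorescence ratio to DMSO below 75%, the collection mean minus 3 SD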;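 note: signal is porphyrin accumulated inside mitochondria; 100% equals median channel fluorescence of DMSO control wells; lower ratio means ABCB6 inhibition with less porphyrin fluorescence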
Numbers without * were called inactive; x = no result shown. Sampled rows, rich in hits. Any-hit rate of the full collection: about 3.9%.

SMILES	FXN GAA850 act	SR-BI DiI inh	AHR activator	SR-BI uptake up	HIF activator	ABCB6 inh 2
O=C(N/C(=C/c1cccnc1)C(=O)N1CCCCCC1)c1cccc(Br)c1	-2	-7	48*	7	0	104
COc1ccc(-c2c(-c3cc(OC)cc(OC)c3)n(C)c3ccc(-c4cnc(OC)nc4)cc23)cc1	1	5	-2	-16	x	94
COc1ccc(C(C)=O)cc1COC(=O)c1cccnc1Cl	2	x	-1	x	1	99
Cc1cc(OCC(=O)NCc2cccnc2)c2c(C)cc(=O)oc2c1	-2	12	24	-12	0	95
CCCc1cc(=O)oc2cc3occ(C)c3cc12	-2	0	47*	0	-1	90
Cc1cc(-c2nc3cccnc3s2)ccc1NS(=O)(=O)c1cccs1	4	-1	70*	1	3	113
O=C(N/N=C\c1ccc(COc2ccc([N+](=O)[O-])cc2)o1)c1ccc(Cl)cc1	0	54	5	-54	0	97
COc1ccc(-c2[nH]c(-c3ccc4c(c3)OCO4)nc2-c2ccccc2)cc1	0	63	74*	-63	1	87
N#Cc1c(NC(=O)c2ccc(Cn3cc(Br)cn3)o2)sc2c1CCCCCC2	1	-14	70*	14	0	104
CCC(=O)NC(=S)Nc1ccc(NC(=O)c2cccc([N+](=O)[O-])c2C)cc1	-2	21	-4	-21	15*	98
Cc1cc(C)c(C)c(OCCCn2ccnc2)c1	0	11	58*	-11	0	102
COCCn1c(=NC(=O)CCS(=O)(=O)c2ccccc2)sc2c(OC)ccc(OC)c21	1	-12	51*	12	1	100
COc1ccc(/C=N/Nc2cc(C)nc(N3CCOCC3)n2)cc1OC	2	x	50*	x	2	99
Cc1c(C(=N)C(C#N)C#N)c(=N)oc2c1ccc1ccccc12	5	19	65*	-19	2	100
O=C(c1cc2cc(Br)ccc2[nH]1)N1CCc2ccccc21	4	-3	x	3	2	102
NC(=S)NNc1ccnc2cc(Cl)ccc12	1	90*	4	-90	-1	101
COc1ccc(-c2cc(C(=O)OCC(=O)N(C)C)c3ccccc3n2)cc1	1	50	7	-50	1	85
COCc1cc(C)nc2sc(C(=O)Nc3ccc(C(=O)OC)cc3)c(N)c12	3	20	1	-20	1	90
COc1ccc(CNC(=O)c2cc(C3CC3)nc3c2cnn3C(C)C)cc1	1	31	0	-31	x	100
CCCCN(CC)c1nc(-c2ccncc2)nc2ccccc12	4	29	73*	-29	1	94
COc1ccc(NC(=O)C2CCN(C(=O)C3CC(=O)N(c4ccc(C)cc4)C3)CC2)cc1 (configuration not stated)	-1	20	x	-20	0	95
COc1ccc(C(=O)OCC(=O)N2CCCCC2)cc1[N+](=O)[O-]	0	1	3	-1	0	97
Cc1ccc(CNC(=O)C2CCN(S(=O)(=O)c3cnc[nH]3)CC2)cc1	1	-10	-1	10	0	93
Cc1cc(C)cc(NC(=O)CCc2nc3sc4c(c3c(=O)[nH]2)CCCC4)c1	0	-29	59*	29	-1	97
CC(=O)c1ccc2noc(-c3ccc(Cl)cc3)c2c1	5	65	4	-65	0	101
COc1ccc(-c2cc(C(=O)N3CCN(c4ccccc4)CC3)c3ccccc3n2)cc1OC	1	18	77*	-18	0	96
CC(OC(=O)CCCN=C1NS(=O)(=O)c2ccccc21)C(=O)c1ccccc1 (configuration not stated)	0	-34	59*	34	0	96
